Source: ChEMBL document CHEMBL1147663, “Structure-activity relationships of bifunctional peptides based on overlapping pharmacophores at opioid and cholecystokinin receptors” (J Med Chem, 2006)
Activity calls are given as the source filed them. The calls are words filed in the database; no cut-off is given here. Where a SMILES comes first, the peptide text is derived from it. [ ]: non-standard residue; d: D form. NMeNle = CCCC[C@H](NC)C(=O)O

Key:
[1] = target: T1, Delta-type opioid receptor (Homo sapiens, UniProt P41143); assay: Displacement of [3H]DPDPE from human delta opioid receptor expressed in HN9.10 cells; assay type: cell-based
T1 sequence (P41143 whole entry): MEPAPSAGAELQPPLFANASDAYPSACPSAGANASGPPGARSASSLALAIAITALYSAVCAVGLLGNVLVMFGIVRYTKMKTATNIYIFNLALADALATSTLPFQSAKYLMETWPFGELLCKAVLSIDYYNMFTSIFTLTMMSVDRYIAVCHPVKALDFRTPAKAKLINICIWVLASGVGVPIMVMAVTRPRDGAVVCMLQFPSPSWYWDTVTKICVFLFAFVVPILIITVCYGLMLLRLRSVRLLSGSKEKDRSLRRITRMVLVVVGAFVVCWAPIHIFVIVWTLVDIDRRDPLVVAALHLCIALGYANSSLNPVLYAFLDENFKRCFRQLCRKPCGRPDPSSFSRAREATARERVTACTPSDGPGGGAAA
Method in brief: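 HN9.10 cell membranes (50 μg) expressing hDOR, 10 test concentrations with 1.0 nM [3H]DPDPE in 50 mM Tris pH 7.4 with peptidase inhibitors and BSA, 3 h at 25 °C, duplicates; filtration, scintillation counting. Nonspecific with 10 μM naloxone. Ki by Cheng–Prusoff.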

Mu-type opioid receptor [2] = target: T2, Mu-type opioid receptor (Rattus norvegicus, UniProt P33535); assay: Displacement of [3H]DAMGO from rat mu opioid receptor expressed in HN9.10 cells; assay type: cell-based
T2 sequence (P33535 whole entry): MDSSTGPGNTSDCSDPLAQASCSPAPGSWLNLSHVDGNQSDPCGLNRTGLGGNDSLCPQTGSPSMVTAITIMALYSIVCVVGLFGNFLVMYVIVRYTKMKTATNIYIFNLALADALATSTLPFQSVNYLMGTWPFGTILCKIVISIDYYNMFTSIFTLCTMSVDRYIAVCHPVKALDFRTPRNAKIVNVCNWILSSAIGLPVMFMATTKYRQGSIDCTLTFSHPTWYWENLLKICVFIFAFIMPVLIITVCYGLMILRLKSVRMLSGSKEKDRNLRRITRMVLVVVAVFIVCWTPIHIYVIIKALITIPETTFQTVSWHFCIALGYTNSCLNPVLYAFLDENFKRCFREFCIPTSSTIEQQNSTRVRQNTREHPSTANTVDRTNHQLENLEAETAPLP
Method in brief: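 HN9.10 cell membranes (50 μg) expressing rMOR, 10 test concentrations with 1.0 nM [3H]DAMGO in 50 mM Tris pH 7.4 with peptidase inhibitors and BSA, 3 h at 25 °C, duplicates; filtration, scintillation counting. Nonspecific with 10 μM naloxone. Ki by Cheng–Prusoff.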

[3] = target: T1, Delta-type opioid receptor; assay: Activity against [35S]GTP-gamma-S binding to human delta opioid receptor expressed in HN9.10 cells; assay type: functional, cell-based
Method in brief: (§1)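 Membranes (10 μg) from HN9.10 cells stably expressing hDOR or rMOR; various drug concentrations in duplicate or triplicate, 90 min at 30 °C in HEPES pH 7.4 with GDP, MgCl2, NaCl, 0.1 nM [35S]GTPγS; filtration, scintillation counting.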

[4] = target: Mu-type opioid receptor (Rattus norvegicus) (UniProt P33535); assay: (§2) Activity against [35S]GTP-gamma-S binding to rat mu opioid receptor expressed in HN9.10 cells; assay type: functional, cell-based; method in brief: as §1
Chain of Mu-type opioid receptor (Rattus norvegicus) (P33535 whole entry): as above

Mu-type opioid receptor [5] = target: T2, Mu-type opioid receptor; assay: as §2; assay type: functional, cell-based; method in brief: as §1
[6] = target: Delta-type opioid receptor (Mus musculus, UniProt P32300); assay: Agonist activity at delta opioid receptor assessed as inhibition of electrically stimulated ICR mouse vas deferens contraction; assay type: functional, tissue-based
Chain of Delta-type opioid receptor (Mus musculus, UniProt P32300) (P32300 whole entry): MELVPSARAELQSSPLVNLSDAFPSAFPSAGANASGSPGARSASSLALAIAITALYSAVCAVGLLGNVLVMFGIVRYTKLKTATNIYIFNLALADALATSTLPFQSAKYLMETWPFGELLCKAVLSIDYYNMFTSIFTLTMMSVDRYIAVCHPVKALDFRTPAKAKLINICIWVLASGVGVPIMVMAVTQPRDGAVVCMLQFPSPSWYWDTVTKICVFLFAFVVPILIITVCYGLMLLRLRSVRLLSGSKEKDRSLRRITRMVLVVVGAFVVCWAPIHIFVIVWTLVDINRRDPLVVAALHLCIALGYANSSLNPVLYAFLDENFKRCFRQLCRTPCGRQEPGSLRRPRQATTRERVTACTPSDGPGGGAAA
Method in brief: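 Vas deferens from male ICR mice, in 20 mL baths at 0.5 g tension, Mg-free oxygenated Krebs, 37 °C; electrical stimulation 0.1 Hz, 2.0 ms pulses, supramaximal voltage. Cumulative addition to maximal inhibition; integrity checked with 10 nM DPDPE. IC50 by Hill-equation nonlinear least-squares fit, at least four tissues.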

Mu-type opioid receptor [7] = target: Mu-type opioid receptor (Cavia porcellus, UniProt P97266); assay: Agonist activity at mu opioid receptor assessed as inhibition of electrically stimulated Hartley guinea pig ileum contraction; assay type: functional, tissue-based
Chain of Mu-type opioid receptor (Cavia porcellus, UniProt P97266) (P97266 whole entry): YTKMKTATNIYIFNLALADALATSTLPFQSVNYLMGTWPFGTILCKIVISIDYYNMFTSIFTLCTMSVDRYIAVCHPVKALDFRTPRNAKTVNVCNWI
Method in brief: (§3)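 Longitudinal muscle–myenteric plexus strips from male Hartley guinea pig ileum, 1 g tension, oxygenated Krebs at 37 °C; 0.1 Hz, 0.4 ms supramaximal stimulation. […] Integrity checked with 10 nM PL-017. Hill-equation fit, at least four tissues.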

[8] = target: T3, Cholecystokinin receptor type A (Homo sapiens, UniProt P32238); assay: Displacement of [125I]CCK-8(SO3) from human CCK1 receptor expressed in HEK293 cells; assay type: cell-based
T3 sequence (P32238 whole entry): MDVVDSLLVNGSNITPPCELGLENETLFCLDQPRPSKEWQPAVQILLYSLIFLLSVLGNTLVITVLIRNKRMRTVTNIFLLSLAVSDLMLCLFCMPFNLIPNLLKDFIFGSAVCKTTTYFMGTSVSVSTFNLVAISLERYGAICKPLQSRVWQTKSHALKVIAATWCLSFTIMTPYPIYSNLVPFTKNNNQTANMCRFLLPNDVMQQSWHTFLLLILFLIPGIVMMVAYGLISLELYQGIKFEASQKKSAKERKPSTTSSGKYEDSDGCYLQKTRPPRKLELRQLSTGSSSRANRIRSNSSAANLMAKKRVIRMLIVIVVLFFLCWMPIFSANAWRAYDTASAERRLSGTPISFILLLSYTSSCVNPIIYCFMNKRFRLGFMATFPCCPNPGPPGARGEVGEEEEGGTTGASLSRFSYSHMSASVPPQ

[9] = target: T4, Gastrin/cholecystokinin type B receptor (Homo sapiens, UniProt P32239); assay: Displacement of [125I]CCK-8(SO3) from human CCK2 receptor expressed in HEK293 cells; assay type: cell-based
T4 sequence (P32239 whole entry): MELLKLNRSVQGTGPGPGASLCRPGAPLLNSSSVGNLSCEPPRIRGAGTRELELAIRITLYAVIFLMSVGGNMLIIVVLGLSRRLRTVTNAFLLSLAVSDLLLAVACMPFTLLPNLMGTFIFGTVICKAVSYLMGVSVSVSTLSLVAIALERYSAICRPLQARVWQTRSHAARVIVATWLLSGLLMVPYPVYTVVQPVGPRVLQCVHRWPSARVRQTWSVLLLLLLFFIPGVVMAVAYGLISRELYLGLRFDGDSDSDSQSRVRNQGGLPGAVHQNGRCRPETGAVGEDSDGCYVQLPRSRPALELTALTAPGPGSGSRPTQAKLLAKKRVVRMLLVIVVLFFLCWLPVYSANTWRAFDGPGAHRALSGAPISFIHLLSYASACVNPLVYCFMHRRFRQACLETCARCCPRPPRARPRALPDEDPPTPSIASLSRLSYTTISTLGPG

[10] = target: T3, Cholecystokinin receptor type A; assay: Antagonist activity at CCK1 receptor expressed in HEK 293 cells assessed as accumulation of [3H]inositol phosphates by PI assay; assay type: functional, cell-based, HEK293
[11] = target: T4, Gastrin/cholecystokinin type B receptor; assay: Antagonist activity at CCK2 receptor expressed in HEK293 cells assessed as accumulation of [3H]inositol phosphates by PI assay; assay type: functional, cell-based
[12] = target: T5, Gastrin/cholecystokinin type B receptor (Homo sapiens) (UniProt P32239); details: HEK293
T5 sequence (whole entry): T4 sequence (P32239 whole entry)

[13] = target: T6, Cholecystokinin receptor type A (Homo sapiens) (UniProt P32238); details: HEK293
T6 sequence (whole entry): T3 sequence (P32238 whole entry)

[14] = target: Mu-type opioid receptor (Cavia porcellus) (UniProt P97266); assay: Agonist activity at mu opioid receptor assessed as inhibition of electrically stimulated Hartley guinea pig ileum contraction at 1 uM; assay type: functional, tissue-based; method in brief: as §3
Chain of Mu-type opioid receptor (Cavia porcellus) (P97266 whole entry): as the sequence (P97266 whole entry) above

[15] = target: Delta-type opioid receptor (Mus musculus) (UniProt P32300); assay: Agonist activity at delta opioid receptor assessed as inhibition of electrically stimulated ICR mouse vas deferens contraction at 1 uM; assay type: functional, tissue-based
Chain of Delta-type opioid receptor (Mus musculus) (P32300 whole entry): as the sequence (P32300 whole entry) above

Structure (SMILES)	IC50 [1] [nM]	Ki [1] [nM]	IC50 (Mu-type opioid receptor [2]) [nM]	Ki (Mu-type opioid receptor [2]) [nM]	EC50 [3] [nM]	Emax [3] [%]	Emax [4] [%]	EC50 (Mu-type opioid receptor [5]) [nM]	IC50 [6] [nM]	IC50 (Mu-type opioid receptor [7]) [nM]	IC50 [8] [nM]	Ki [8] [nM]	IC50 [9] [nM]	Ki [9] [nM]	EC50 [10] [nM]	EC50 [11] [nM]	Log EC50 [12]	Log EC50 [13]	inhibition [14] [%]	inhibition [15] [%]
CCCC[C@H](NC(=O)[C@H](Cc1c[nH]c2ccccc12)NC(=O)CNC(=O)[C@@H](Cc1ccccc1)NC(=O)[C@@H](N)Cc1ccc(O)cc1)C(=O)N[C@@H](CC(=O)O)C(=O)N[C@@H](Cc1ccccc1)C(N)=O	0.427	0.2	79.4	34	0.9	170	180	1.4	12	420	97.7	98	25.7	26	300	110	–	–	–	–
CCCC[C@H](NC(=O)[C@@H](Cc1c[nH]c2ccccc12)NC(=O)CNC(=O)[C@@H](CCCC)NC(=O)[C@@H](N)Cc1ccc(O)cc1)C(=O)N[C@@H](CC(=O)O)C(=O)N[C@@H](Cc1ccccc1)C(N)=O	47.9	20	631	270	4.1	75	110	20	310	1000	–	–	2190	2200	–	–	inactive	–	–	–
CCCC[C@@H](C(=O)N[C@@H](CC(=O)O)C(=O)N[C@@H](Cc1ccccc1)C(N)=O)N(C)C(=O)[C@H](Cc1c[nH]c2ccccc12)NC(=O)CNC(=O)[C@@H](Cc1ccccc1)NC(=O)[C@H](Cc1ccc(O)cc1)NC(=O)[C@@H](N)CC(=O)O	550	250	11500	5200	110	80	91	81	–	–	3160	3200	–	–	–	–	–	inactive	–	–
CCCC[C@@H](C(=O)N[C@@H](CC(=O)O)C(=O)N[C@@H](Cc1ccccc1)C(N)=O)N(C)C(=O)[C@H](Cc1c[nH]c2ccccc12)NC(=O)CNC(=O)[C@H]1CCCN1C(=O)[C@@H](N)Cc1ccc(O)cc1	200	85	6030	2600	890	110	210	900	890	–	10500	> 10000	2.69	2.7	–	36	–	–	13	–
CCCC[C@@H](C(=O)N[C@@H](CC(=O)O)C(=O)N[C@@H](Cc1ccccc1)C(N)=O)N(C)C(=O)[C@H](Cc1c[nH]c2ccccc12)NC(=O)CNC(=O)[C@@H]1CCCN1C(=O)[C@@H](N)Cc1ccc(O)cc1	3390	1500	–	–	–	–	–	–	–	–	–	–	0.219	0.22	–	–	–	–	1.2	5
CCCC[C@@H](NC(=O)[C@@H](N)Cc1ccc(O)cc1)C(=O)NCC(=O)N[C@H](Cc1c[nH]c2ccccc12)C(=O)N(C)[C@@H](CCCC)C(=O)N[C@@H](CC(=O)O)C(=O)N[C@@H](Cc1ccccc1)C(N)=O	724	310	2880	1200	–	–	47	250	700	–	9120	910	1100	1100	–	–	inactive	inactive	8.8	–
CCCC[C@@H](C(=O)N[C@@H](CC(=O)O)C(=O)N[C@@H](Cc1ccccc1)C(N)=O)N(C)C(=O)[C@H](Cc1c[nH]c2ccccc12)NC(=O)CNC(=O)CNC(=O)[C@@H](N)Cc1ccc(O)cc1 (H-YGGW[NMeNle]DF-NH2)	200	85	550	240	76	68	100	2	220	4200	–	–	4.79	4.8	–	32	–	inactive	–	–
CCCC[C@@H](C(=O)N[C@@H](CC(=O)O)C(=O)N[C@@H](Cc1ccccc1)C(N)=O)N(C)C(=O)[C@@H](Cc1c[nH]c2ccccc12)NC(=O)CNC(=O)[C@@H](Cc1ccccc1)NC(=O)[C@@H](N)Cc1ccc(O)cc1	1	0.42	13.8	5.9	29	14	50	–	24	71	1100	1100	1.1	1.1	–	2.8	–	inactive	–	–
CCCC[C@H](NC(=O)[C@H](Cc1c[nH]c2ccccc12)NC(=O)CNC(=O)[C@@H](CCCC)NC(=O)[C@@H](N)Cc1ccc(O)cc1)C(=O)N[C@@H](CC(=O)O)C(=O)N[C@@H](Cc1ccccc1)C(N)=O	6.03	2.6	60.3	26	4.5	81	88	0.46	23	210	9.55	9.6	15.1	15	2500	1900	–	–	–	–
